Measured values published in ChEMBL document CHEMBL1143304, “Isolation, structure and biological activity of phomafungin, a cyclic lipodepsipeptide from a widespread tropical Phoma sp” (Bioorg Med Chem, 2009).
Converted amounts (≈) assume the structure as drawn. The source made the active and inactive calls. The rule behind the calls is not given here. Where a SMILES comes first, the peptide text is derived from it. [ ]: non-standard residue; d: D form. The star is where a group is joined. X1 = CCCCCCCCCCCCC(C)C(O)CC(=O)*; hSer = N[C@@H](CCO)C(=O)O

How the values were obtained:
[1] = tested on: Nakaseomyces glabratus; assay: Antimicrobial activity against Candida glabrata MY1381 […] by broth macrodilution method; assay type: functional; details: for MIC: read-out: MIC100
[2] = tested on: Candida albicans; assay: Antimicrobial activity against Candida albicans MY1055 after 24 hrs by broth macrodilution method; assay type: functional; details: for MIC: read-out: MIC100
Outline: (§1)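 Broth MIC: inoculum 10^5 CFU/ml, incubated at 37 °C with 2-fold serial dilutions of compound in growth medium. MIC was the lowest concentration preventing visible growth.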

[3] = tested on: Candida albicans; assay: Antimicrobial activity against Candida albicans MY1055 after 24 hrs in presence of 50% mouse serum by broth macrodilution method; assay type: functional; details: MY1055, 24 h; for MIC: read-out: MIC100
[4] = tested on: Candida parapsilosis; assay: Antimicrobial activity against Candida parapsilosis ATCC 22019 […] by broth macrodilution method; assay type: functional; details: Lodderomyces parapsilosis, read-out: MIC100
[5] = tested on: Clavispora lusitaniae; assay: Antimicrobial activity against Candida lusitaniae MY1396 after 24 hrs by broth macrodilution method; assay type: functional; details: for MIC: read-out: MIC100; outline: as §1
[6] = tested on: Pichia kudriavzevii; assay: Antimicrobial activity against Candida krusei ATCC 6258 […] by broth macrodilution method; assay type: functional; details: for MIC: read-out: MIC100
[7] = tested on: Candida tropicalis; assay: Antimicrobial activity against Candida tropicalis MY1012 after 24 hrs by broth macrodilution method; assay type: functional; details: for MIC: read-out: MIC100; outline: as §1
[8] = tested on: Aspergillus fumigatus; assay: Antimicrobial activity against Aspergillus fumigatus MF5668 after 48 hrs by broth macrodilution method; assay type: functional; details: for MIC: read-out: MIC100; outline: as §1
[9] = tested on: Aspergillus fumigatus; assay: Antimicrobial activity against Aspergillus fumigatus MF5668 in presence of 50% human serum after 48 hrs by broth macrodilution method; assay type: functional; details: for MIC: read-out: MIC100
[10] = tested on: Trichophyton mentagrophytes; assay: Antimicrobial activity against Trichophyton mentagrophytes MF7004 after 96 hrs by broth macrodilution method; assay type: functional; details: for MIC: read-out: MIC100
[11] = tested on: Staphylococcus aureus; assay: Antimicrobial activity against Staphylococcus aureus MB2865 […] by broth macrodilution method; assay type: functional; details: read-out: MIC100
[12] = tested on: Mus musculus; assay: Toxicity in Candida albicans MY1055 infected DBA/2 mouse assessed as mouse mortality at 12.5 mg/kg, ip administered twice daily for 2 days; assay type: organism-based; design: dose 12.5 mg/kg, route intraperitoneal; details: in vivo, 48 h
Outline: (§2)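 DBA/2 mice, five per group, were infected i.v. via lateral tail vein with 2.51 × 10^4 CFU/mouse. Sodium salt in water was given IP twice daily at 50, 25, 12.5, 5 or 2.5 mg/kg. Kidneys were homogenized in saline, serially diluted and plated on SDA (35 °C, 30–48 h). CFU/g were compared with sham-treated mice by paired two-tailed t-test.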

[13] = tested on: Mus musculus; assay: Toxicity in Candida albicans MY1055 infected DBA/2 mouse assessed as mouse mortality at 25 mg/kg, ip administered twice daily for 2 days; assay type: organism-based; design: dose 25 mg/kg, route intraperitoneal; details: in vivo, 48 h; outline: as §2
[14] = tested on: Mus musculus; assay: Toxicity in Candida albicans MY1055 infected DBA/2 mouse assessed as mouse mortality at 50 mg/kg, ip administered twice daily for 2 days; assay type: organism-based; design: dose 50 mg/kg, route intraperitoneal; details: in vivo, 48 h; outline: as §2
[15] = tested on: Mus musculus; assay: Toxicity in Candida albicans MY1055 infected DBA/2 mouse assessed as mouse mortality at <5 mg/kg, ip administered twice daily for 2 days; assay type: organism-based; details: in vivo, 48 h; outline: as §2
[16] = tested on: Candida albicans; assay: Antimicrobial activity against Candida albicans MY1055 infected DBA/2 mouse at <5 mg/kg, ip administered twice daily for 2 days; assay type: functional, organism-based; outline: as §2
[17] = tested on: Candida albicans; assay: Antimicrobial activity against Candida albicans MY1055 infected DBA/2 mouse at <5 mg/kg, […] administered twice daily for 2 days; assay type: functional, organism-based
[18] = tested on: Mus musculus; assay: Dose normalized AUC in Candida albicans MY1055 infected iv dosed DBA/2 mouse; assay type: ADME, organism-based; details: in vivo
[19] = Clearance in Candida albicans MY1055 infected iv dosed DBA/2 mouse; assay type: ADME, organism-based; details: in vivo
[20] = Half life in Candida albicans MY1055 infected iv dosed DBA/2 mouse; assay type: ADME, organism-based; details: in vivo
[21] = Toxicity against human HCT116 cells; assay type: cell-based, HCT-116
[22] = Toxicity against human PC3 cells; assay type: cell-based, PC-3
[23] = Toxicity against human GTL16 cells; assay type: cell-based, GTL 16
[24] = Toxicity against human HEL cells; assay type: cell-based
[25] = tested on: Candida albicans; assay: Antimicrobial activity against Candida albicans MY1055 infected DBA/2 mouse administered twice daily for 2 days; assay type: functional, organism-based
Outline: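 DBA/2 mice (5 per group) were infected i.v. via lateral tail vein with 2.51 × 10^4 CFU per mouse. The sodium salt in water was given IP twice daily at 50, 25, 12.5, 5 or 2.5 mg/kg. Mortality and health were followed for 4 days. Kidney homogenates were plated on SDA (35 °C, 30–48 h). CFU/g kidney was compared with sham-treated controls by paired two-tailed t-test.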

[26] = tested on: Candida albicans; assay: Antimicrobial activity against Candida albicans MY1055 at 32 ug/mL after 24 hrs by broth macrodilution method; assay type: functional, organism-based

CCCCCCCCCCCCC(C)C1CC(=O)N[C@@H](C)C(=O)NC(CCO)C(=O)N[C@@H](CCC(=O)O)C(=O)NCC(=O)N[C@@H](CO)C(=O)N[C@H](CC(N)=O)C(=O)N[C@H]([C@H](C)O)C(=O)NC(CCO)C(=O)O1 (some centres undefined) [PHOMAFUNGIN]
MIC80 [1]: 4 µg/mL (≈ 3.88 µM)
MIC [1]: 8 µg/mL (≈ 7.77 µM)
MIC [2]: 4 µg/mL (≈ 3.88 µM)
MIC [3]: > 32 µg/mL
MIC [4]: 4 µg/mL (≈ 3.88 µM)
MIC [5]: 4 µg/mL (≈ 3.88 µM)
MIC [6]: 4 µg/mL (≈ 3.88 µM)
MIC [7]: > 32 µg/mL
MIC [8]: 4 µg/mL (≈ 3.88 µM)
MIC [9]: > 32 µg/mL
MIC80 [10]: 1 µg/mL (≈ 0.971 µM)
MIC [10]: 2 µg/mL (≈ 1.94 µM)
MIC [11]: > 32 µg/mL
Activity [12]: Toxic
Activity [13]: Toxic
Activity [14]: Toxic
Activity [15]: Non-toxic
Activity [16]: inactive
Activity [17]: inactive
AUC [18]: 2.64 µM
clearance [19]: 6.15 mL/min/kg
half-life [20]: 1.8 h
IC50 [21]: 20 µM
IC50 [22]: 19 µM
IC50 [23]: 26 µM
IC50 [24]: 15.5 µM

CC[C@H](C)C[C@H](C)CCCCCCCCC(=O)N[C@H]1C[C@@H](O)[C@@H](NCCN)NC(=O)[C@@H]2[C@@H](O)CCN2C(=O)[C@H]([C@H](O)CCN)NC(=O)[C@H]([C@H](O)[C@@H](O)c2ccc(O)cc2)NC(=O)[C@@H]2C[C@@H](O)CN2C(=O)[C@H]([C@@H](C)O)NC1=O [CASPOFUNGIN]
MIC80 [1]: < 0.03 µg/mL
MIC [1]: 0.125 µg/mL (≈ 0.114 µM)
MIC80 [2]: < 0.03 µg/mL
MIC [2]: 0.125 µg/mL (≈ 0.114 µM)
MIC80 [3]: 0.125 µg/mL
MIC [3]: 0.25 µg/mL
MIC [4]: 0.5 µg/mL (≈ 0.457 µM)
MIC80 [5]: < 0.03 µg/mL
MIC [5]: 0.125 µg/mL (≈ 0.114 µM)
MIC80 [6]: 0.25 µg/mL (≈ 0.229 µM)
MIC [6]: 1 µg/mL (≈ 0.915 µM)
MIC80 [7]: < 0.03 µg/mL
MIC [7]: 0.125 µg/mL (≈ 0.114 µM)
MIC80 [8]: < 0.03 µg/mL
MIC [8]: > 32 µg/mL
MIC80 [9]: 0.06 µg/mL
MIC [9]: > 32 µg/mL
MIC80 [10]: 0.03 µg/mL (≈ 0.0274 µM)
MIC [10]: 32 µg/mL (≈ 29.3 µM)
MIC [11]: 32 µg/mL (≈ 29.3 µM)

CCCCCCCCCCCCC(C)C(O)CC(=O)N[C@@H](C)C(=O)N[C@@H](CCO)C(=O)N[C@@H](CCC(=O)O)C(=O)NCC(=O)N[C@@H](CO)C(=O)N[C@@H](CC(N)=O)C(=O)N[C@H](C(=O)N[C@@H](CCO)C(=O)O)[C@@H](C)O (some centres undefined) (X1-A[hSer]EGSNT[hSer]-OH)
Activity [12]: Non-toxic
Activity [25]: inactive
Activity [26]: inactive
